Results reported in ChEMBL document CHEMBL2150957, “Substrate-Selective Inhibition of Cyclooxygenase-2: Development and Evaluation of Achiral Profen Probes” (ACS Med Chem Lett, 2012).

Experiments:
[1] = biological target: T1, Prostaglandin G/H synthase 2 (Mus musculus) (UniProt Q05769); test: Inhibition of mouse COX2-mediated 2-arachidonoylglycerol oxygenation at 10 uM preincubated for 3 mins before 2-arachidonoylglycerol addition measured after 30 seconds relative to control
T1 sequence (whole entry): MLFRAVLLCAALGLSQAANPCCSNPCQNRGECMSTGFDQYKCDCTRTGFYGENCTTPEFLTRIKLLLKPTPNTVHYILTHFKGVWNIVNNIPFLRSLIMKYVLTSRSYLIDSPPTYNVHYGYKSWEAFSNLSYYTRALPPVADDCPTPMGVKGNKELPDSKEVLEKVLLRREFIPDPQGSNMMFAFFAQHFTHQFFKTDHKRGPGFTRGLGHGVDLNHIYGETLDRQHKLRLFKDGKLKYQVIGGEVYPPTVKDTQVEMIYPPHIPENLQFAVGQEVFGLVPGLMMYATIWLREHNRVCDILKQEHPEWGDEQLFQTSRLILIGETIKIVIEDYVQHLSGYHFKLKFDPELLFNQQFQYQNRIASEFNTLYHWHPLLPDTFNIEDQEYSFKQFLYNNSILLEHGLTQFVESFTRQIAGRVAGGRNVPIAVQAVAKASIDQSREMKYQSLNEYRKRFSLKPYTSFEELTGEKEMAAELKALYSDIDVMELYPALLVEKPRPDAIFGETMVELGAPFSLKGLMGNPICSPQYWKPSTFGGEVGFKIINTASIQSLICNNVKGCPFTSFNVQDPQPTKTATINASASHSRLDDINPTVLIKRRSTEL
Summary of the method: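 Purified murine COX-2 (40 nM) preincubated 3 min with inhibitor in DMSO, with a solvent control. 2-AG (5 μM) then added and reacted 30 s at 37 °C. Value is the maximum inhibition at 10 μM inhibitor. Mean ± standard deviation, n = 6.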

[2] = biological target: T1, Prostaglandin G/H synthase 2 (Mus musculus); test: Inhibition of mouse COX2-mediated arachidonic acid oxygenation at 10 uM preincubated for 3 mins before […] measured after 30 seconds
Summary of the method: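 Purified murine COX-2 (40 nM) preincubated 3 min with inhibitor (10 μM) in DMSO, with a solvent control. Arachidonic acid (5 μM) then added and reacted 30 s at 37 °C. Percent inhibition of AA oxygenation. Mean ± standard deviation, n = 6.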

[3] = biological target: T1, Prostaglandin G/H synthase 2 (Mus musculus); test: Inhibition of COX2-mediated arachidonic acid oxygenation in LPS/IFN-gamma-stimulated mouse RAW264.7 cells assessed as AA to PGE2/PGD2 conversion at 25 uM treated 2 hrs after LPS/IFN-gamma stimulation measured after 6 hrs; type: cell-based
Summary of the method: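 RAW 264.7 macrophages stimulated with lipopolysaccharide and interferon γ to generate endogenous AA and 2-AG. Inhibitor added to the medium at varying doses 2 h after stimulation. Medium collected 6 h after stimulation; prostaglandin levels quantified by LC-MS-MS.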

Plasma = test: Metabolic stability of the compound in C57BL/6 mouse plasma assessed as parent compound level at 10 mg/kg, ip after 16 hrs; type: ADME, organism-based; design: dose 10 mg/kg, route intraperitoneal; details: in vivo
Summary of the method: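 Blood collected at 72 h, i.e. 16 h after the last injection. Plasma analysed for the dosed compound and, where applicable, its stereoinversion product (S)-flurbiprofen.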

[4] = Plasma concentration in C57BL/6 mouse at 10 mg/kg, ip after 1 hr; type: ADME, organism-based; design: dose 10 mg/kg, route intraperitoneal
Summary of the method: (§1)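 Single i.p. injection in C57BL/6 mice. Blood sampled at 1, 2 and 4 h after dosing and plasma compound concentration measured. n = 3 at 1 h, 2 at 2 h, 3 at 4 h.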

[5] = Plasma concentration in C57BL/6 mouse at 10 mg/kg, ip after 2 hrs; type: ADME, organism-based; design: dose 10 mg/kg, route intraperitoneal; summary of the method: as §1
[6] = Plasma concentration in C57BL/6 mouse at 10 mg/kg, ip after 4 hrs; type: ADME, organism-based; design: dose 10 mg/kg, route intraperitoneal; summary of the method: as §1

Imax [1] [%] | inhibition [2] [%] | Compound | further results
 | 5 | CC(C)(C(=O)O)c1ccc(-c2ccccc2)c(F)c1 | inhibition [3]: 40%
12 | 7 | COc1ccc2cc(C(C)(C)C(=O)O)ccc2c1 | 
 | 16 | COc1ccc2cc(CC(=O)O)ccc2c1 | 
65 | 17 | CC(C)(C(=O)O)c1cccc(Oc2ccccc2)c1 | 
77 | 6 | COc1ccc2cc(C3(C(=O)O)CC3)ccc2c1 | 
 | 32 | CC(C)(C(=O)O)c1cccc(C(=O)c2ccccc2)c1 | 
5 | 5 | CC(C)Cc1ccc(C(C)(C)C(=O)O)cc1 | 

The next lines start with the molecule.

Compound | Imax [1] [%] | inhibition [2] [%] | further results
O=C(c1ccccc1)c1cccc(C2(C(=O)O)CC2)c1 | 75 | 10 | 
CC(C)Cc1ccc(C2(C(=O)O)CC2)cc1 | 45 | 10 | 
O=C(O)Cc1cccc(C(=O)c2ccccc2)c1 |  | 10 | 
O=C(O)Cc1cccc(Oc2ccccc2)c1 | 68 | 24 | 
CC(C)Cc1ccc(CC(=O)O)cc1 |  | 14 | 
O=C(O)Cc1ccc(-c2ccccc2)c(F)c1 [DESMETHYLFLURBIPROFEN] |  | 7 | Stability (Plasma): Unstable; concentration at 1 h [4]: 68 µM; concentration at 2 h [5]: 50 µM; concentration at 4 h [6]: 6 µM
O=C(O)C1(c2ccc(-c3ccccc3)c(F)c2)CC1 | 87 | 0 | inhibition [3]: 55%
O=C(O)C1(c2cccc(Oc3ccccc3)c2)CC1 |  | 15 | 
